Data published in PubChem BioAssay.
The source made the active and inactive calls.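 How the source made its calls, unless noted: active means Her2 level under about 52% in both replicate screens, with viability over 70% of control (limit read from the data); inconclusive means Her2 under the limit in one screen only, or viability under 70%; inactive means Her2 level above the set limit.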

How the values were obtained:
[1] = reducers of endogenous Her2 protein level, primary screen, SKBR3 breast tumor cells, AlphaScreen, ATP viability (AID 461); conditions: 18-24 h, measured here: SKBR3 viability, ATP luminescence, at 10 µM;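 on Her2 level: lower value means less Her2 protein in the cells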;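 on viability: percent of carrier control wells set as 100% viability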
[2] = target: Receptor tyrosine-protein kinase erbB-2 (Homo sapiens) (UniProt P04626); test: as above; conditions: 18-24 h, at 10 µM, stronger effect = lower value
Chain of Receptor tyrosine-protein kinase erbB-2 (Homo sapiens) (P04626 whole entry, looked up): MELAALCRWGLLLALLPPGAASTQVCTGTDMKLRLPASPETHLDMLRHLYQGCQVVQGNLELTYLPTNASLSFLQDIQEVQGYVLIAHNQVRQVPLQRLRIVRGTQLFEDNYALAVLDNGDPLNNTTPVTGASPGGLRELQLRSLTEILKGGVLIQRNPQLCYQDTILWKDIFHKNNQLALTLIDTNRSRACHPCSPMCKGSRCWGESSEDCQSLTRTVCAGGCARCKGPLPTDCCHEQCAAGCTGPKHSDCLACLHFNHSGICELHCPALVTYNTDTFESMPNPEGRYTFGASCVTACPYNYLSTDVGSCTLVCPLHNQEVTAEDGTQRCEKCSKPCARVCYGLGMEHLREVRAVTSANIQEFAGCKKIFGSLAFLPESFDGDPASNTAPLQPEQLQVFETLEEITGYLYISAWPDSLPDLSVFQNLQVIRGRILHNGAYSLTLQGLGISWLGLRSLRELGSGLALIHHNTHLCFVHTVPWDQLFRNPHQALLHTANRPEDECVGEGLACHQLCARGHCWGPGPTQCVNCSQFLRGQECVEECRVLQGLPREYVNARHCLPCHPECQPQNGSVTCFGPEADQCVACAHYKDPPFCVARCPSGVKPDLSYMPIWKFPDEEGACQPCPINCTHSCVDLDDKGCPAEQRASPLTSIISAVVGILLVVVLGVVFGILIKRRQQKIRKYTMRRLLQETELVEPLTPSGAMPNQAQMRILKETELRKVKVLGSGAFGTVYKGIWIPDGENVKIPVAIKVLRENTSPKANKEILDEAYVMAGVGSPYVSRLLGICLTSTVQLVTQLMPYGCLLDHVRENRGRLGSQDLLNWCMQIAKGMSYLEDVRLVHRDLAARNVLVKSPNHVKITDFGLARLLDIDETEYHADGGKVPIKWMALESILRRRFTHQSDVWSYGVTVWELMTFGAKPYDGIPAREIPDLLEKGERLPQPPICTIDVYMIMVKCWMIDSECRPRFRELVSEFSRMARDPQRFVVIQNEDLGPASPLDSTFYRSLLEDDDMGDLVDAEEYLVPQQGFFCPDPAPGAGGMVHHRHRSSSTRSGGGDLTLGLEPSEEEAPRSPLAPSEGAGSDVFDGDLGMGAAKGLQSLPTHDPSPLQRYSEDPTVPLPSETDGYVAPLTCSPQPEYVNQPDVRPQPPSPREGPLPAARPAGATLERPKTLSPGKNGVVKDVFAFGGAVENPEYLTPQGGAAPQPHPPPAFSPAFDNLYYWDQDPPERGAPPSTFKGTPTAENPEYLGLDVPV

[3] = SK-BR-3 cell growth inhibitors, pilot screen, 24 h, human (AID 572;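 active means viability at or below 10% of carrier control in both of two separate runs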;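 further: compound exposure lasted between 18 and 24 h rather than exactly 24 h; 100% = carrier-treated control wells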); conditions: SK-BR-3 viability, CellTiter-Glo luminescence, at 10 µM, stronger effect = lower value
[4] = HUVEC growth inhibition – cell-based, human, primary screen (AID 575;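 active means viability at or below 30% in both replicate assays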;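 further: 100% = median of untreated cell wells with 0.1% DMSO on each plate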); conditions: HUVEC proliferation, CellTiter-Glo luminescence, 72 h; at 10 µM; stronger effect = lower value
Outline: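 Assay system: Primary human umbilical vein endothelial cells | Quantity: 1250 cells per well | Medium: Supplemented EBM, 2% fetal bovine serum | Detection: CellTiter-Glo luminescence measuring cellular ATP | Read-out: % viability vs DMSO wells | Plate: Collagen-coated 384-well format | Times: 72 h exposure, 37 °C, 5% CO2, 30 min RT equilibration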

[5] = reversal of MRP1-mediated doxorubicin resistance, pilot screen, H69AR cells, doxorubicin co-treatment (AID 601;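 active means viability loss from added drug above about 55%, and viability with drug at most 40%, in both replicates, limit read from the data, passing the limit was not always enough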); conditions: CellTiter-Glo, 72 h, at 10 µM; for differential viability (reversal): stronger effect = higher value
[6] = 384-well plate pilot, post-Golgi transport modulator project, inhibition of yeast transport mutant growth (AID 636; in the data active means inhibition above about 31%); conditions: absorbance 615 nm, about 18 h, stronger effect = higher value
[7] = growth suppression of yeast trafficking mutant, preliminary HTS, modulators of trafficking downstream of Golgi apparatus project, 1536-format plate, OD 615 nm (AID 637; in the data active means inhibition above about 30%); conditions: yeast transport mutant growth, absorbance 615 nm, 18 h; stronger effect = higher value
[8] = H69AR cells + 2 uM doxorubicin, measured here: viability with 2 uM doxorubicin, stronger effect = lower value
[9] = H69AR cells, compound alone cytotoxicity

| Structure (SMILES) | viability [1] [%] | Her2 level [2] | viability [3] | viability [4] | differential viability (reversal) ([5]; H69AR cells + 2 uM doxorubicin) | viability [5, 8] [%] | viability [5, 9] [%] | inhibition [6] | inhibition [7] |
| --- | --- | --- | --- | --- | --- | --- | --- | --- | --- |
| CCOC(=O)c1sc(Nc2nc3c(OC)cccc3s2)nc1C | 81.5 | 72% (inactive) | 81.5% (inactive) | 63.3% (inactive) | -7.45% (inactive) | 66.6 | 59.2 | 0.13% (inactive) | -4.76% (inactive) |
| COC(=O)c1ccccc1S(=O)(=O)N(Cc1cc2cc3c(cc2[nH]c1=O)OCO3)C1CCCCC1 | 83 | 98.5% (inactive) | 83% (inactive) | 82.6% (inactive) | -7.41% (inactive) | 67.4 | 60 | 4.74% (inactive) | -2% (inactive) |
| CCc1cc2c(=O)c(-c3ccc4c(c3)OCCO4)coc2cc1OC(=O)c1ccco1 | 72.5 | 68% (inactive) | 72.5% (inactive) | 64.3% (inactive) | -13.3% (inactive) | 63.9 | 50.5 | -3.29% (inactive) | 2.79% (inactive) |
| Cc1ccc(CNC(=O)c2coc(=O)c3ccccc23)o1 | 93.5 | 81% (inactive) | 93.5% (inactive) | 81.8% (inactive) | -24.6% (inactive) | 67 | 42.4 | -0.53% (inactive) | -5.82% (inactive) |
| COc1ccc(/C=N/n2cc(-c3ccc(OC)cc3)nc2N)cc1 | 85 | 99% (inactive) | 85% (inactive) | 82.5% (inactive) | -10.3% (inactive) | 63.6 | 53.3 | -1.41% (inactive) | -8% (inactive) |
| CCCc1nc2ccccc2c(=O)n1NC(=O)c1c(O)c2cccc3c2n(c1=O)CCC3 | 113 | 87.5% (inactive) | 113% (inactive) | 83.5% (inactive) | -6.06% (inactive) | 72.1 | 66 | -5.2% (inactive) | 14.1% (inactive) |
| COc1cccc(C(=O)Nc2c(C(N)=O)oc3ccccc23)c1 | 86.5 | 69% (inactive) | 86.5% (inactive) | 65.9% (inactive) | -13.6% (inactive) | 62.4 | 48.7 | -5.33% (inactive) | 3% (inactive) |
| CCOc1ccccc1-n1nnnc1SCC(=O)Nc1cc2oc3ccccc3c2cc1OC | 68.5 | 102% (inactive) | 68.5% (inactive) | 63.6% (inactive) | -11.1% (inactive) | 54.7 | 43.6 | 4.16% (inactive) | -9.05% (inactive) |
| Cc1nc2ccccc2c(=O)n1NC(=O)c1c(O)c2c(n(CC(C)C)c1=O)CCCC2 | 88.5 | 73.5% (inactive) | 88.5% (inactive) | 92% (inactive) | -17.2% (inactive) | 66.3 | 49.1 | -1.84% (inactive) | 9.35% (inactive) |
| COc1ccc(C2=NOC(C(=O)Nc3cc(Br)ccc3O)C2)cc1OC (configuration not stated) | 108 | 89% (inactive) | 108% (inactive) | 56.4% (inactive) | -10.5% (inactive) | 70.6 | 60.1 | -6.76% (inactive) | 1.8% (inactive) |
| COc1ccc(C(C)(C)C)cc1NC(=O)Nc1ccc2c(c1)OCO2 | 108 | 89.5% (inactive) | 108% (inactive) | 64.8% (inactive) | -12% (inactive) | 57.2 | 45.3 | -1.18% (inactive) | 23.4% (inactive) |
| CCOC(=O)c1c(C)oc2c1c(C(c1ccncc1)N1CCOCC1)c(O)c1ccccc12 (configuration not stated) | 104 | 85% (inactive) | 104% (inactive) | 9.39% (active) | -5.27% (inactive) | 6.38 | 1.11 | -0.13% (inactive) | -3.49% (inactive) |
| CSc1nc(N)nc(SCCS(=O)(=O)c2ccc(Cl)cc2)c1C#N | 90.5 | 68% (inactive) | 90.5% (inactive) | 56.6% (inactive) | -7.24% (inactive) | 34.2 | 26.9 | -3.47% (inactive) | -3.65% (inactive) |
| CCOC(=O)c1sc2nc(SCC(=O)NCc3ccco3)n(Cc3ccccc3)c(=O)c2c1C | 90.5 | 84% (inactive) | 90.5% (inactive) | 82% (inactive) | 13% (inactive) | 33 | 46 | -5.68% (inactive) | 0.98% (inactive) |
| Cc1ccc(NC(=O)COS(=O)c2ccc(C)cc2)cc1 (configuration not stated) | 97 | 95.5% (inactive) | 97% (inactive) | 69% (inactive) | -2.71% (inactive) | 41.3 | 38.6 | -1.69% (inactive) | -0.63% (inactive) |
| Cn1c(Cc2ccccc2)nnc1SCC(=O)c1ccc(Br)s1 | 97.5 | 83.5% (inactive) | 97.5% (inactive) | 81.4% (inactive) | -4.43% (inactive) | 53.9 | 49.4 | -2.08% (inactive) | -5.4% (inactive) |
| Cc1csc2ncc(C(=O)Nc3ccccc3Cl)c(=O)n12 | 87.5 | 86% (inactive) | 87.5% (inactive) | 66.8% (inactive) | 3.82% (inactive) | 44.5 | 48.3 | -4.13% (inactive) | 4.5% (inactive) |

| Structure (SMILES) | viability [1] [%] | Her2 level [2] | viability [3] | viability [4] | differential viability (reversal) ([5]; H69AR cells + 2 uM doxorubicin) | viability [5, 8] [%] | viability [5, 9] [%] | inhibition [6] | inhibition [7] |
| --- | --- | --- | --- | --- | --- | --- | --- | --- | --- |
| N#CC1=C(N)n2c(s/c(=C\c3ccco3)c2=O)=C(C#N)C1c1ccco1 (configuration not stated) | 100 | 31.5% (active) | 100% (inactive) | 78.6% (inactive) | -10.7% (inactive) | 58 | 47.4 | 0.13% (inactive) | -4.36% (inactive) |
| Cc1[nH]nc(N=CC2=C(O)CC(C)(C)CC2=O)c1-c1ccc(Cl)cc1 | 94.5 | 94.5% (inactive) | 94.5% (inactive) | 79.4% (inactive) | 1.14% (inactive) | 38.9 | 40.1 | 6.8% (inactive) | 6.83% (inactive) |
| COc1cccc(Cn2c(-c3nonc3N)nc3ccccc32)c1 | 93.5 | 82% (inactive) | 93.5% (inactive) | 58.2% (inactive) | -46.7% (inactive) | 62.7 | 16 | -2.6% (inactive) | -2.06% (inactive) |
| CCCNC(=O)c1c(N)n(-c2cc(OC)cc(OC)c2)c2nc3ccccc3nc12 | 89 | 73.5% (inactive) | 89% (inactive) | 38.6% (inactive) | -9.04% (inactive) | 66.7 | 57.6 | -3.87% (inactive) | 2.3% (inactive) |
| COc1ccc(N2CCN(Cc3cc(=O)oc4cc(C)c(Cl)c(C)c34)CC2)cc1 | 93.5 | 83.5% (inactive) | 93.5% (inactive) | 84.1% (inactive) | -1.03% (inactive) | 75.8 | 74.8 | -7.33% (inactive) | 1.9% (inactive) |
| CCCc1cc(-c2n[nH]c(C)c2-c2ccc(C(=O)OCC)o2)c(O)cc1O | 78 | 72% (inactive) | 78% (inactive) | 39.4% (inactive) | -10.2% (inactive) | 38.2 | 28 | -4.74% (inactive) | 1.45% (inactive) |
| CCOC(=O)N1CCN(CCC(=O)c2ccc(Cl)cc2)CC1 | 106 | 89.5% (inactive) | 106% (inactive) | 86.4% (inactive) | -5.11% (inactive) | 17.9 | 12.8 | -2.99% (inactive) | -6.51% (inactive) |
| C=C(c1ccc(O)cc1)c1ccc(O)cc1 | 105 | 93% (inactive) | 105% (inactive) | 70.8% (inactive) | -42.8% (inactive) | 87.9 | 45 | -5.92% (inactive) | -2.54% (inactive) |
| CCOC(=O)c1ccc(N2C(=O)CC(Sc3nnc(C)s3)C2=O)cc1 (configuration not stated) | 103 | 100% (inactive) | 103% (inactive) | 102% (inactive) | 4.82% (inactive) | 46.2 | 51 | -8.4% (inactive) | -6.67% (inactive) |
| Cc1ccc(S(=O)(=O)N2CCOCC2)cc1C(=O)Nc1ccc(-c2cn3ccsc3n2)cc1 | 80 | 80.5% (inactive) | 80% (inactive) | 58.7% (inactive) | -0.105% (inactive) | 70.8 | 70.7 | -2.63% (inactive) | -2.86% (inactive) |
| COc1cc(-c2noc(-c3ccccc3C(=O)NCc3ccco3)n2)cc(OC)c1OC | 79 | 72.5% (inactive) | 79% (inactive) | 55.6% (inactive) | -6.29% (inactive) | 65.2 | 59 | -5.14% (inactive) | 1.11% (inactive) |
| O=C(NC1CCc2ccccc21)C1CCN(S(=O)(=O)c2ccc(-n3cnnn3)cc2)CC1 (configuration not stated) | 74.5 | 85% (inactive) | 74.5% (inactive) | 96.4% (inactive) | -8.48% (inactive) | 63.5 | 55 | -2.63% (inactive) | -0.36% (inactive) |
| CCn1c2ccccc2c2cc(NC(=O)Cc3ccc(S(=O)(=O)N4CCOCC4)s3)ccc21 | 83 | 76.5% (inactive) | 83% (inactive) | 9.02% (active) | -10.1% (inactive) | 60.2 | 50.1 | -1.84% (inactive) | -2.73% (inactive) |
| Cc1ccc(Cn2c(C)nc3c(c2=O)c2nc4ccccc4nc2n3Cc2ccco2)cc1 | 118 | 71.5% (inactive) | 118% (inactive) | 54.9% (inactive) | -1.46% (inactive) | 50.5 | 49 | 1.32% (inactive) | 1.8% (inactive) |
| Cc1ccc2c(C)nc(Nc3nc(CSc4nnnn4-c4ccccc4)cc(=O)[nH]3)nc2c1 | 98 | 80% (inactive) | 98% (inactive) | 48.6% (inactive) | -27.3% (inactive) | 78 | 50.7 | -5.47% (inactive) | 1.31% (inactive) |
| O=C(CSc1nnc2scc(-c3ccccc3)n12)Nc1nsc(-c2ccccc2)n1 | 82.5 | 78% (inactive) | 82.5% (inactive) | 70.3% (inactive) | -14.1% (inactive) | 75.2 | 61.1 | -6.53% (inactive) | 0.48% (inactive) |
